Experimental data of several laboratories.
Compare with care: the assays were run in different laboratories.
Observed: cell growth or viability

For `CCc1ccc(N=C2C(=O)Nc3ccccc32)cc1`, the IC50 was 37300 nM (B16; MTT; 48 h).
With `CONC(=O)c1cccc2c1cc(C)n2-c1nc2c(c(NCc3ccccc3)n1)CCCN2` the IC50 was 1400 nM (BXPC-3; 72 h).
For `Cc1ccc(CN2C(=O)C(=Nc3cccc(C)c3)c3ccccc32)cc1`, the IC50 was 440 nM (B16; MTT; 48 h).
With `Cc1nc(Nc2ncc(C(=O)Nc3c(C)cccc3Cl)s2)cc(N2CC[C@H](O)C2)n1` the IC50 was over 10000 nM (Granta-519; ATP luminescence; 72 h).
The IC50 of `Cc1cccc(N=C2C(=O)N(Cc3cccc(Cl)c3)c3ccccc32)c1` is reported as 6710 nM (B16; MTT; 48 h).
With `O=c1cc(OCc2cc(-c3ccc(C(F)(F)F)cc3)no2)c2ccccc2o1` the IC50 was over 100000 nM (Z-138; MTS; 72 h).
The IC50 of `O=c1[nH]cc(F)c(=O)[nH]1` is reported as 2680 nM (DLD-1; MTT; 72 h).
`Cc1cc2c(C(=O)O)cccc2n1-c1nc2c(c(NCc3ccccc3)n1)CCCN2` has an IC50 of 900 nM (ARP-1; 72 h).
`O=C(CSc1nc2ccccc2s1)N/N=C/c1ccc(OCC(=O)Nc2ccc([N+](=O)[O-])cc2)cc1` gave an IC50 of 3750 nM (Z-138; MTS; 72 h).
With `FC(F)(F)c1cc(OCc2cc(-c3ccc(Cl)cc3Cl)no2)c2ccccc2n1` the IC50 was over 100000 nM (Z-138; MTS; 72 h).
With `O=C1C(=Nc2ccccc2I)c2ccccc2N1Cc1ccc(Br)cc1` the IC50 was 15200 nM (B16; MTT; 48 h).
`c1ccc(-c2cc(CNc3cccc4cccnc34)on2)nc1` gave an IC50 of 28200 nM (Z-138; MTS; 72 h).
With `O=C(CSc1nc2ccccc2s1)N/N=C/c1ccc(OCC(=O)Nc2cccc(Cl)c2)cc1` the IC50 was over 100000 nM (Z-138; MTS; 72 h).
The IC50 of `O=C1C(=Nc2ccc(Cl)cc2Br)c2ccccc2N1Cc1ccc([N+](=O)[O-])cc1` is reported as 2140 nM (B16; MTT; 48 h).
With `FC(F)(F)c1cc(OCc2cc(-c3ccccn3)no2)c2ccccc2n1` the IC50 was over 100000 nM (Z-138; MTS; 72 h).
The IC50 of `COc1cc(N=C2C(=O)N(Cc3ccccc3)c3ccccc32)cc(OC)c1` is reported as 570 nM (B16; MTT; 48 h).
With `COc1cc([C@@H]2c3cc4c(cc3[C@@H](O[C@@H]3O[C@@H]5CO[C@@H](C)O[C@H]5[C@H](O)[C@H]3O)[C@H]3COC(=O)[C@H]23)OCO4)cc(OC)c1O` the IC50 was 30 nM (Z-138; MTS; 72 h).
For `Cc1cc2c(C(N)=O)cccc2n1-c1nc2c(c(NCc3ccccc3)n1)CCCN2`, the IC50 was 1300 nM (ARP-1; 72 h).
With `COc1cccc2c1C(=O)c1c(O)c3c(c(O)c1C2=O)C[C@@](O)(C(=O)CO)C[C@@H]3O[C@H]1C[C@H](N)[C@H](O)[C@H](C)O1` the IC50 was 124 nM (BXPC-3; 96 h).
`O=C(CSc1nc2ccccc2s1)N/N=C/c1ccc(OCC(=O)Nc2ccc(Br)cc2)cc1` gave an IC50 of over 100000 nM (Z-138; MTS; 72 h).
With `FC(F)(F)c1ccc(-c2cc(COc3cc(C(F)(F)F)nc4ccccc34)on2)cc1` the IC50 was over 100000 nM (Z-138; MTS; 72 h).
